# Test results published in publication PMC4716096 (Kidney Research and Clinical Practice, 2012).
# What was measured:
# [1] = Pharmacokinetic profile of tacrolimus; format: in vivo, human; details: dose-adjusted whole-blood concentrations; P=0.024 and 0.031
# Summary of the method: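 Stable Korean kidney recipients (n=18; ≥20 y, ≥6 months post-transplant, creatinine <2.0 mg/dL) on steroid/mycophenolate/tacrolimus, trough-targeted 5–10 ng/mL. Fasting; whole blood drawn pre-morning dose (C0) and at 1–4 h post-dose; mass spectrometry. AUC0–4 by linear trapezoidal rule; values dose-adjusted. Lean/fat mass by bioelectrical impedance; groups split at median, compared by Mann-Whitney U (P<0.05).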
# [2] = n-octanol versus water; cited from earlier work
# [3] = transplant recipient group with a high BMI; cited from earlier work
structure (smiles),measurement,setting,value
C=CC[C@@H]1/C=C(\C)C[C@H](C)C[C@H](OC)[C@H]2O[C@@](O)(C(=O)C(=O)N3CCCC[C@H]3C(=O)O[C@H](/C(C)=C/[C@@H]3CC[C@@H](O)[C@H](OC)C3)[C@H](C)[C@@H](O)CC1=O)[C@H](C)C[C@@H]2OC [tacrolimus],C0 and C4 in the high-fat group compared with the low-fat group,[1],significantly elevated
same,partition coefficient of tacrolimus in n-octanol relative to water,[2],1000 fold
same,tacrolimus levels,[3],higher than 15 ng/mL
